Measurements: article PMC7003739 (Clinical Pharmacology in Drug Development, 2019)
Marks after values point to notes of the source that are not given here.

Legend:
[1] = Plasma PK after single oral doses; type: in vivo, human; details: for AUCinf, arithmetic mean (SD) / AUCinf, geometric mean (%CV) / Cmax, arithmetic mean (SD) / Cmax, geometric mean (%CV) / tmax, median (range) / t½, arithmetic mean (SD): n=6; for tmax, J‐W difference of median: Japanese‐Western
Summary of the method: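 Healthy Japanese and Western volunteers took single oral doses of 1, 5 and 30 mg or placebo with 240 mL water on days 1, 4 and 7, with a 2-day washout. Heparinized blood was taken predose and at 0.25–48 h, centrifuged within 30 min at 4°C, and the plasma frozen at –20°C. Assay was LC-MS/MS (0.100–350 ng/mL), with values below the quantification limit set to zero. Japanese/Western geometric mean ratios came from log-scale ANOVA.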

Urinary PK = type: in vivo, human; details: for Ae6, arithmetic mean (SD) / Ae12, arithmetic mean (SD) / Ae24%, arithmetic mean (SD) / CLR, arithmetic mean (SD) / CLR, geometric mean (%CV) / CLR, median: Cohort A
[2] = Plasma PK after single and multiple doses; type: in vivo, human; details: Japanese, Cohort B; for AUCτ, arithmetic mean (SD) / AUCτ, geometric mean (%CV): τ 12 hours
Safety and tolerability = type: in vivo, human
Summary of the method: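 Healthy Japanese volunteers (Cohort B) were randomised 3:1 to a single oral 15 mg test compound dose or matching placebo on day 1, then 15 mg BID for 5 days (single dose on the last day) or placebo. Adverse events (intensity and treatment relatedness), clinical observations and vital signs were monitored throughout. ECG was done at specified post-dose times. Physical examination was on day 0 and 72 h after the final dose.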

[3] = humans; cited from earlier work
[4] = 15 mg BID over 14 days, healthy volunteers; cited from earlier work
[5] = Japanese, single oral 1 mg, Cohort A
[6] = Japanese, single oral 5 mg, Cohort A
[7] = Japanese, single oral 30 mg, Cohort A
[8] = Western, single oral 1 mg, Cohort A
[9] = Western, single oral 5 mg, Cohort A
[10] = Western, single oral 30 mg, Cohort A
[11] = Japanese, Cohort B, single 15 mg dose
[12] = Japanese, single oral 1 mg, n=6
[13] = Japanese, single oral 5 mg, n=5
[14] = Japanese, single oral 5 mg, n=6
[15] = Japanese, single oral 30 mg, n=6
[16] = Western, single oral 30 mg, n=6
[17] = day 8 multiple dose 15 mg BID for 5 days, n=6
[18] = Cohort B Japanese, 15 mg BID, N=6

SMILES: C[C@@H]1CCN(C(=O)CC#N)C[C@@H]1N(C)c1ncnc2[nH]ccc12 [tofacitinib]
- differences in systemic exposure (Cmax, AUCinf) between Japanese and Western volunteers ([1]; 1, 5, 30 mg single doses, analysis of variance): No significant differences
- AUCinf, arithmetic mean (SD) [1, 5]: 22.8 (6.37) ng ⋅ h/mL
- AUCinf, geometric mean (%CV) [1, 5]: 22.0 (28) ng ⋅ h/mL
- Cmax, arithmetic mean (SD) [1, 5]: 7.38 (1.05) ng/mL
- Cmax, geometric mean (%CV) [1, 5]: 7.32 (14) ng/mL
- tmax, median (range) [1, 5]: 0.75 (0.50‐2.00) h
- t½, arithmetic mean (SD) [1, 5]: 1.96 (0.240) h
- AUCinf, arithmetic mean (SD) [1, 6]: 114 (25.5) ng ⋅ h/mL
- AUCinf, geometric mean (%CV) [1, 6]: 111 (22) ng ⋅ h/mL
- Cmax, arithmetic mean (SD) [1, 6]: 43.1 (15.0) ng/mL
- Cmax, geometric mean (%CV) [1, 6]: 41.3 (35) ng/mL
- tmax, median (range) [1, 6]: 0.50 (0.50‐1.00) h
- t½, arithmetic mean (SD) [1, 6]: 2.49 (0.570) h
- AUCinf, arithmetic mean (SD) [1, 7]: 775 (203) ng ⋅ h/mL
- AUCinf, geometric mean (%CV) [1, 7]: 754 (26) ng ⋅ h/mL
- Cmax, arithmetic mean (SD) [1, 7]: 324 (82.7) ng/mL
- Cmax, geometric mean (%CV) [1, 7]: 315 (25) ng/mL
- tmax, median (range) [1, 7]: 0.50 (0.50‐1.00) h
- t½, arithmetic mean (SD) [1, 7]: 3.14 (0.497) h
- tmax, J‐W difference of median ([1]; single oral 1 mg, Cohort A): 0.00 h
- tmax, J‐W difference of median ([1]; single oral 5 mg, Cohort A): 0.00 h
- tmax, J‐W difference of median ([1]; single oral 30 mg, Cohort A): 0.00 h
- AUCinf, arithmetic mean (SD) [1, 8]: 22.9 (2.52) ng ⋅ h/mL
- AUCinf, geometric mean (%CV) [1, 8]: 22.8 (11) ng ⋅ h/mL
- Cmax, arithmetic mean (SD) [1, 8]: 7.53 (1.69) ng/mL
- Cmax, geometric mean (%CV) [1, 8]: 7.36 (22) ng/mL
- tmax, median (range) [1, 8]: 0.75 (0.50‐1.00) h
- t½, arithmetic mean (SD) [1, 8]: 2.14 (0.210) h
- AUCinf, arithmetic mean (SD) [1, 9]: 120 (16.8) ng ⋅ h/mL
- AUCinf, geometric mean (%CV) [1, 9]: 119 (14) ng ⋅ h/mL
- Cmax, arithmetic mean (SD) [1, 9]: 36.0 (9.78) ng/mL
- Cmax, geometric mean (%CV) [1, 9]: 34.9 (27) ng/mL
- tmax, median (range) [1, 9]: 0.50 (0.50‐2.00) h
- t½, arithmetic mean (SD) [1, 9]: 2.85 (0.691) h
- AUCinf, arithmetic mean (SD) [1, 10]: 797 (131) ng ⋅ h/mL
- AUCinf, geometric mean (%CV) [1, 10]: 788 (16) ng ⋅ h/mL
- Cmax, arithmetic mean (SD) [1, 10]: 269 (47.9) ng/mL
- Cmax, geometric mean (%CV) [1, 10]: 265 (18) ng/mL
- tmax, median (range) [1, 10]: 0.50 (0.50‐1.00) h
- t½, arithmetic mean (SD) [1, 10]: 3.50 (0.349) h
- geometric mean Cmax in Japanese higher than in Western volunteers ([1]; single 5 and 30 mg doses, Cohort A): approximately 19%
- increase of systemic exposure with dose ([1]; single oral doses 1, 5, 30 mg): approximately dose‐proportional
- CLR reduction after multiple‐dose vs single‐dose administration, average (Urinary PK; Japanese, Cohort B, 15 mg): 24%
- CLR, geometric mean [SD] (Urinary PK; Japanese, Cohort B, multiple dose 15 mg BID): 120 mL/min
- Ae24%, arithmetic mean (SD) percentage of unchanged tofacitinib excreted in urine 24 hours after dose (Urinary PK; [11]): 27.1%
- CLR, geometric mean [SD] (Urinary PK; [11]): 158 mL/min
- Mean CLR decrease with increasing dose (Urinary PK; Japanese, single doses 1 to 30 mg (162 to 148 mL/min)): 8.6%
- Ae6, arithmetic mean (SD) (Urinary PK; [12]): 0.191 (0.0469) mg
- Ae12, arithmetic mean (SD) (Urinary PK; [12]): 0.215 (0.0527) mg
- Ae24%, arithmetic mean (SD) (Urinary PK; [12]): 22.0%
- CLR, arithmetic mean (SD) (Urinary PK; [12]): 166 (45.2) mL/min
- CLR, geometric mean (%CV) (Urinary PK; [12]): 162 (27) mL/min
- CLR, median (Urinary PK; [12]): 144 mL/min
- Ae24%, arithmetic mean (SD) (Urinary PK; Japanese, single oral 1 mg, n=6, listed as Tofacitinib): 22.0 (5.34) %
- Ae12, arithmetic mean (SD) (Urinary PK; [13]): 0.995 ^c (0.367) mg
- Ae24%, arithmetic mean (SD) (Urinary PK; [13]): 20.4%
- CLR, geometric mean (%CV) (Urinary PK; [13]): 134 ^c (25) mL/min
- Ae24%, arithmetic mean (SD) (Urinary PK; Japanese, single oral 5 mg, n=5, listed as Tofacitinib): 20.4 ^c (7.51) %
- Ae6, arithmetic mean (SD) (Urinary PK; [14]): 0.890 (0.327) mg
- CLR, arithmetic mean (SD) (Urinary PK; [14]): 137 (33.8) mL/min
- CLR, median (Urinary PK; [14]): 136 mL/min
- Ae6, arithmetic mean (SD) (Urinary PK; [15]): 5.59 (0.832) mg
- Ae12, arithmetic mean (SD) (Urinary PK; [15]): 6.46 (0.791) mg
- Ae24%, arithmetic mean (SD) (Urinary PK; [15]): 22.5%
- CLR, arithmetic mean (SD) (Urinary PK; [15]): 153 (41.8) mL/min
- CLR, geometric mean (%CV) (Urinary PK; [15]): 148 (27) mL/min
- CLR, median (Urinary PK; [15]): 149 mL/min
- Ae24%, arithmetic mean (SD) (Urinary PK; Japanese, single oral 30 mg, n=6, listed as Tofacitinib): 22.5 (3.00) %
- Mean CLR decrease with increasing dose (Urinary PK; Western, single doses 1 to 30 mg (160 to 124 mL/min)): 22.5%
- Ae24%, arithmetic mean (SD) (Urinary PK; Western, single oral 1 mg, n=5): 21.2%
- CLR, geometric mean (%CV) (Urinary PK; Western, single oral 1 mg, n=5): 160 ^c (11) mL/min
- Ae24%, arithmetic mean (SD) (Urinary PK; Western, single oral 1 mg, n=5, listed as Tofacitinib): 21.2 ^c (0.865) %
- Ae6, arithmetic mean (SD) (Urinary PK; Western, single oral 1 mg, n=6): 0.169 (0.0128) mg
- Ae12, arithmetic mean (SD) (Urinary PK; Western, single oral 1 mg, n=6): 0.199 (0.0127) mg
- CLR, arithmetic mean (SD) (Urinary PK; Western, single oral 1 mg, n=6): 161 (17.7) mL/min
- CLR, median (Urinary PK; Western, single oral 1 mg, n=6): 158 mL/min
- Ae12, arithmetic mean (SD) (Urinary PK; Western, single oral 5 mg, n=5): 0.919 ^c (0.265) mg
- Ae24%, arithmetic mean (SD) (Urinary PK; Western, single oral 5 mg, n=5): 19.9%
- CLR, geometric mean (%CV) (Urinary PK; Western, single oral 5 mg, n=5): 136 ^c (29) mL/min
- Ae24%, arithmetic mean (SD) (Urinary PK; Western, single oral 5 mg, n=5, listed as Tofacitinib): 19.9 ^c (5.15) %
- Ae6, arithmetic mean (SD) (Urinary PK; Western, single oral 5 mg, n=6): 0.744 (0.224) mg
- CLR, arithmetic mean (SD) (Urinary PK; Western, single oral 5 mg, n=6): 141 (40.6) mL/min
- CLR, median (Urinary PK; Western, single oral 5 mg, n=6): 148 mL/min
- Ae6, arithmetic mean (SD) (Urinary PK; [16]): 4.15 (1.11) mg
- Ae12, arithmetic mean (SD) (Urinary PK; [16]): 5.63 (1.28) mg
- Ae24%, arithmetic mean (SD) (Urinary PK; [16]): 19.8%
- CLR, arithmetic mean (SD) (Urinary PK; [16]): 127 (30.1) mL/min
- CLR, geometric mean (%CV) (Urinary PK; [16]): 124 (24) mL/min
- CLR, median (Urinary PK; [16]): 127 mL/min
- Ae24%, arithmetic mean (SD) (Urinary PK; Western, single oral 30 mg, n=6, listed as Tofacitinib): 19.8 (4.11) %
- percentage of unchanged tofacitinib excreted in urine (Urinary PK; over 24 hours after single‐dose administration, across doses and ethnicities): approximately 20%
- drug accumulation upon repeat dosing ([2]; 15 mg BID): negligible drug accumulation
- time to steady state plasma concentration ([2]; 15 mg BID for 5 days): ≤ 24 h
- AUCinf, arithmetic mean (SD) ([2]; day 1 single dose 15 mg, n=6): 417 (133) ng ⋅ h/mL
- AUCinf, geometric mean (%CV) ([2]; day 1 single dose 15 mg, n=6): 399 (32) ng ⋅ h/mL
- Cmax, arithmetic mean (SD) ([2]; day 1 single dose 15 mg, n=6): 149 (50.6) ng/mL
- Cmax, geometric mean (%CV) ([2]; day 1 single dose 15 mg, n=6): 141 (34) ng/mL
- tmax, median (range) ([2]; day 1 single dose 15 mg, n=6): 0.75 (0.50‐1.00) h
- t½, arithmetic mean (SD) ([2]; day 1 single dose 15 mg, n=6): 3.14 (0.672) h
- AUCτ, arithmetic mean (SD) ([2]; day 1 single dose 15 mg, n=6): 403 (128) ng ⋅ h/mL
- AUCτ, geometric mean (%CV) ([2]; day 1 single dose 15 mg, n=6): 387 (32) ng ⋅ h/mL
- Cmax, arithmetic mean (SD) [2, 17]: 143 (45.9) ng/mL
- Cmax, geometric mean (%CV) [2, 17]: 136 (32) ng/mL
- tmax, median (range) [2, 17]: 0.75 (0.50‐1.00) h
- t½, arithmetic mean (SD) [2, 17]: 3.28 (0.544) h
- AUCτ, arithmetic mean (SD) [2, 17]: 457 (116) ng ⋅ h/mL
- AUCτ, geometric mean (%CV) [2, 17]: 445 (25) ng ⋅ h/mL
- Constipation, n (all causality) (Safety and tolerability; [18]): 1
- Hunger, n (all causality) (Safety and tolerability; [18]): 2
- Skin irritation, n (all causality) (Safety and tolerability; [18]): 1
- adverse events of moderate intensity: skin irritation, events (Safety and tolerability; Cohort B, single dose 15 mg, not considered related to study treatment): 1
- renal function (individual creatinine levels) following repeat administration (Safety and tolerability; Japanese, Cohort B, 15 mg BID): renal function remained unaffected
- changes in vital signs or ECG measurements (Safety and tolerability; whole study): no clinically significant changes
- clinically significant laboratory abnormalities (Safety and tolerability; whole study): no volunteers had clinically significant laboratory abnormalities
- serious adverse events or deaths (Safety and tolerability; whole study, Cohorts A and B): No serious adverse events or deaths were reported
- contribution of renal clearance to clearance [3]: approximately 30%
- effect on glomerular filtration rate [4]: did not alter the glomerular filtration rate
